Assay results from different studies.
Each line is one published result; the experiments were not run side by side.
Target: Ephrin type-A receptor 7 (EPHA7, Homo sapiens, UniProt Q15375)

SMILES	read-out	mode	method	tested at	quantity	value
Cn1cc(-c2cc(F)cc(N3CCn4c(cc5c4CCCC5)C3=O)c2CO)cc(Nc2ccc(N3CCN(C4COC4)CC3)cn2)c1=O	enzyme activity	inhibitor	–	0.1 µM	inhibition	13%
COc1cc(Nc2ncc(F)c(Nc3ccc4c(n3)NC(=O)C(C)(C)O4)n2)cc(OC)c1OC	binding	–	competition with immobilised ligand	10 µM	inhibition	100%
N#CC1(c2ccccn2)CCN(Cc2cc(C(=O)O)c(=O)n3ccccc23)CC1	cell-free assay	–	competition with immobilised ligand	1 µM	remaining binding	100%
CC(C)(C)c1cc(C=C(C#N)C#N)cc(Br)c1O	enzyme activity	inhibitor	–	0.5 µM	remaining activity	107%
COc1ncccc1-c1cnn2ccc(N3CCN(C(=O)OC(C)C)CC3)nc12	binding	–	competition with immobilised ligand	1 µM	remaining binding	100%
Cn1cncc1[C@@](O)(COc1ccc(C#N)cc1-c1ccc(OC(F)(F)F)cc1)c1ccc(C#N)cc1	cell-free assay	–	competition with immobilised ligand	1 µM	remaining binding	100%
Cn1cc(-c2cccc(N3CCc4c(sc5c4CC(C)(C)C5)C3=O)c2CO)cc(Nc2ccncn2)c1=O	enzyme activity	inhibitor	–	1 µM	inhibition	83%
Cc1nn(C)cc1-c1nc2c(N3CCN(Cc4ccc(Cl)cc4)CC3)c(Cl)cnc2[nH]1	binding	–	competition with immobilised ligand	1 µM	remaining binding	100%
O=c1[nH]c2ccccc2n1C1CCN(Cc2ccc(-c3[nH]c4cc5ncnc5cc4nc3-c3ccccc3)cc2)CC1	cell-free assay	–	–	0.5 µM	remaining signal	109%
Nc1ncc(-c2nc(N3CCOCC3)nc(N3CCOCC3)n2)c(C(F)F)n1	cell-free assay	–	competition with immobilised ligand	10 µM	remaining binding	86%
